Measured values gathered from unrelated publications.
Compare with care: the assays were run in different laboratories.
Cell line: MCF7
Read-out: cell growth or viability

`COc1ccc(C=NNC(=O)c2cc(-c3ccccc3)n(-c3ccc(S(N)(=O)=O)cc3)n2)cc1OC` has an IC50 of 21.1 µM (fluorescence; 48 h).
The IC50 of `COc1cccc2c1C(=O)c1c(O)c3c(c(O)c1C2=O)C[C@@](O)(C(=O)CO)C[C@@H]3O[C@H]1C[C@H](N)[C@H](O)[C@H](C)O1` is reported as 34.3 µM (MTT).
`NNc1nc2c(Cl)cc(Cl)cc2c(=O)n1-c1ccccc1` has an IC50 of greater than 200 µM (MTT; 48 h).
With `COc1cccc2c1C(=O)c1c(O)c3c(c(O)c1C2=O)C[C@@](O)(C(=O)CO)C[C@@H]3O[C@H]1C[C@H](N)[C@H](O)[C@H](C)O1` the IC50 was 0.146 µM (96 h).
With `NS(=O)(=O)c1ccc(-n2nc(C(=O)NN3C(=O)c4ccccc4C3=O)cc2-c2ccccc2)cc1` the IC50 was 38.7 µM (fluorescence; 48 h).
For `C#Cc1cccc(Nc2ncnc3cc(OCCOC)c(OCCOC)cc23)c1`, the IC50 was greater than 20 µM (MTT; 48 h).
For `O=[N+]([O-])c1cc(Br)c(O)c(C=NNc2ccc(Cl)cc2)c1`, the IC50 was 10.1 µM (MTT; 24 h).
`Cc1noc(-c2nn(Cc3ccc(Cl)cc3Cl)c3ccccc23)n1` gave an IC50 of 47.5 µM (48 h).
`O=C1C(=Nc2ccc(Cl)cc2)c2ccccc2N1Cc1cccc(Cl)c1` has an IC50 of 9.41 µM (MTT; 48 h).
`CNc1cccc(Nc2nc(-c3ccncc3)nc3c2CNCC3)c1` has an IC50 of greater than 100 µM (MTT).
`O=C(NCc1ccc(OC(F)(F)F)cc1)c1cn(Cc2ccc(F)cc2)c2ccc(Oc3ccccc3)cc2c1=O` gave an IC50 of 343 µM (MTT; 24 h).
`COc1cccc2c1C(=O)c1c(O)c3c(c(O)c1C2=O)C[C@@](O)(C(=O)CO)C[C@@H]3O[C@H]1C[C@H](N)[C@H](O)[C@H](C)O1` has an IC50 of 1.81 µM (LDH; 48 h).
For `Cc1nc2ccc(-c3ccc(F)c(F)c3)cc2c(O)c1C(=O)O`, the IC50 was no less than 100 µM (MTT; 48 h).
For `O=[N+]([O-])c1ccc(O)c(C=NNc2ccc(Cl)cc2)c1`, the IC50 was 9.3 µM (MTT; 24 h).
`C(=N\Nc1cc(N/N=C/c2cccc3cccnc23)ncn1)/c1cccc2cccnc12` gave an IC50 of 7.02 µM (MTT; 48 h).
`CNC(=S)N/N=C/c1cccc2cc3ccccc3nc12` has an IC50 of 18.8 µM (MTT; 48 h).
`O=C1CS/C(=N\c2cc(C(F)(F)F)ccc2-c2nnc(N3C(=O)CS/C3=N\c3cc(O)cc(Br)c3)s2)N1c1cc(O)cc(Br)c1` has an IC50 of 73.5 µM (MTT).
The IC50 of `COc1cc(N=C2C(=O)N(Cc3ccccc3)c3ccccc32)cc(OC)c1` is reported as 0.56 µM (MTT; 48 h).
`C/C(=N\C(=S)/N=C(\C)c1c(O)c2ccccc2oc1=O)c1c(O)c2ccccc2oc1=O` gave an IC50 of 7.59 µM (MTT; 48 h).
The IC50 of `Cc1nc2ccc(-c3ccc(OCc4ccccc4)c(F)c3)cc2c(O)c1C(=O)O` is reported as no less than 100 µM (MTT; 48 h).
`CC(C)Cc1ccc([C@H](C)C(=O)O)cc1` gave an IC50 of 399 µM (SRB; 72 h).
For `CC(C)c1cccc(C(C)C)c1N=C1C(=O)N(Cc2ccc(Br)cc2)c2ccccc21`, the IC50 was 52.6 µM (MTT; 48 h).
`Cc1ccc(C(C)C)c(OC2=C(Cl)C(=O)c3ccccc3C2=O)c1` gave an IC50 of 4.59 µg/mL (MTT; 24 h).
`COc1cccc(Nc2nc(-c3ccncc3)nc3c2CNCC3)c1` gave an IC50 of 30.1 µM (MTT).
For `O=C1Nc2ccccc2/C1=N/N=C/c1cccc([N+](=O)[O-])c1`, the IC50 was 48.9 µg/mL (MTT; 24 h).
The IC50 of `COc1cccc2c1C(=O)c1c(O)c3c(c(O)c1C2=O)C[C@@](O)(C(=O)CO)C[C@@H]3O[C@H]1C[C@H](N)[C@H](O)[C@H](C)O1` is reported as 18.4 µM (MTT; 24 h).
For `FC(F)(F)c1ccc(-c2noc(-c3nn(Cc4ccc(Cl)cc4Cl)c4ccccc34)n2)cc1`, the IC50 was 166 µM (48 h).
`COc1ccc(N(Cc2csc(-c3ccccc3)n2)C(=O)CCCCCC(=O)NO)cc1` has an IC50 of 3.12 µM (MTT; 72 h).
With `O=c1c2cc(Cl)cc(Cl)c2nc(NNc2cccc(Cl)c2)n1-c1ccccc1` the IC50 was greater than 200 µM (MTT; 48 h).
With `O=C(O)c1c[nH]c2ccc(Oc3ccccc3)cc2c1=O` the IC50 was 287 µM (MTT; 48 h).
With `C[C@H]1[C@H](C)CC[C@]2(C)CC[C@]3(C)C(=CC(=O)[C@@H]4[C@@]5(C)CC[C@@H](O)[C@](C)(C(=O)NCc6cn(-c7cccc(C(F)(F)F)c7)nn6)[C@@H]5CC[C@]43C)[C@H]12` the IC50 was 73.2 µM (MTT; 24 h).
With `Nc1ccn([C@@H]2O[C@H](CO)[C@@H](O)C2(F)F)c(=O)n1` the IC50 was 1.59 µg/mL (MTT; 48 h).
`Cc1cccc(N=C2C(=O)N(Cc3ccccc3)c3ccccc32)c1` has an IC50 of 8.11 µM (MTT; 48 h).
The IC50 of `C[C@H]1[C@H](C)CC[C@]2(C)CC[C@]3(C)C(=CC(=O)[C@@H]4[C@@]5(C)CC[C@@H](O)[C@](C)(C(=O)NCc6cn(-c7ccccc7C(F)(F)F)nn6)[C@@H]5CC[C@]43C)[C@H]12` is reported as 83.4 µM (MTT; 24 h).
With `COc1ccc(N=C2SCC(=O)N2c2nnc(-c3ccc(C(F)(F)F)cc3N=C3SCC(=O)N3c3ccc(OC)cc3)s2)cc1` the IC50 was 73.5 µM (MTT).
`CC(=O)O[C@@]12CO[C@@H]1C[C@H](O)[C@@]1(C)C(=O)[C@H](O)C3=C(C)[C@@H](OC(=O)[C@H](O)[C@@H](NC(=O)OC(C)(C)C)c4ccccc4)C[C@@](O)([C@@H](OC(=O)c4ccccc4)[C@H]21)C3(C)C` has an IC50 of 92.5 µM (MTT; 48 h).
`O=[N+]([O-])c1ccc(O)c(C=NNc2ccc(C(F)(F)F)cc2)c1` has an IC50 of 13 µM (MTT; 24 h).
`O=C(NO)Nc1nc2c(Cl)cc(Cl)cc2c(=O)n1-c1ccc(Cl)cc1` gave an IC50 of greater than 200 µM (MTT; 48 h).
`CC(=O)c1c(O)c2ccccc2oc1=O` gave an IC50 of 32.5 µM (MTT; 48 h).
`C#Cc1cccc(Nc2ncnc3cc(OCCOC)c(OCCOC)cc23)c1` has an IC50 of 1.05 µM (LDH; 48 h).
For `CCOC(=O)c1c(C)nc2ccc(-c3ccc(OCc4ccccc4)c(F)c3)cc2c1O`, the IC50 was 5 µM (MTT; 48 h).
`O=C1Nc2ccccc2C1=Nc1ccccc1I` gave an IC50 of 42.6 µM (MTT; 48 h).
For `O=C(O)c1cn(Cc2ccc(C(F)(F)F)cc2)c2ccc(Oc3ccccc3)cc2c1=O`, the IC50 was 38.5 µM (MTT; 24 h).
`C/C(=N\N=C(/C)c1c(O)c2ccccc2oc1=O)c1c(O)c2ccccc2oc1=O` has an IC50 of 33.6 µM (MTT; 48 h).
With `COc1cccc(N=C2SCC(=O)N2c2nnc(-c3ccc(C(F)(F)F)cc3N=C3SCC(=O)N3c3cccc(OC)c3)s2)c1` the IC50 was 78.3 µM (MTT).
For `CCC(C(=O)N1C(=O)C(=Nc2ccc(Cl)cc2Br)c2ccccc21)c1ccccc1` (centres unmarked), the IC50 was 34.2 µM (MTT; 48 h).
With `Clc1ccc(Cn2nc(-c3ncc(-c4ccccc4)s3)c3ccccc32)c(Cl)c1` the IC50 was 65.2 µM (48 h).
For `O=C1C(=Nc2ccccc2I)c2ccccc2N1Cc1cccc(Cl)c1`, the IC50 was 13.5 µM (MTT; 48 h).
`CO[C@H]1[C@H](O[C@H]([C@H]2O[C@@H](n3ccc(=O)[nH]c3=O)[C@H](O)[C@@H]2O)[C@H](NCCCNC(=O)[C@@H](NC(=O)[C@@H](NC(=O)N[C@H](C(=O)O)C(C)C)[C@@H]2CCN=C(N)N2)[C@@H](OC(=O)CCCCCCCCCCCCN(O)C(=N)N)C(C)C)C(=O)O)O[C@H](CN)[C@H]1O` gave an IC50 of 0.95 µM (WST-1).
`O=C(C=Cc1ccc(OCCCCOc2ccc(C=CC(=O)c3cccs3)cc2)cc1)c1cccs1` gave an IC50 of 134 µM (MTT; 48 h).
The IC50 of `O=C1C(=Nc2ccccc2I)c2ccccc2N1Cc1ccc(Br)cc1` is reported as 8.79 µM (MTT; 48 h).
`O=C(NO)Nc1nc2ccc(Br)cc2c(=O)n1-c1ccccc1` has an IC50 of 29.6 µM (MTT; 48 h).
`C[C@H]1[C@H](C)CC[C@]2(C(=O)O)CC[C@]3(C)C(=CC[C@@H]4[C@@]5(C)CC[C@H](O)C(C)(C)[C@@H]5CC[C@]43C)[C@H]12` gave an IC50 of 25.7 µM (thymidine uptake; 24 h).
The IC50 of `COc1ccc2c(-c3ncc(-c4ccccc4)o3)nn(Cc3ccccc3)c2c1` is reported as 88 µM (48 h).
`CC(=NNC(=O)c1cc(-c2ccccc2)n(-c2ccc(S(N)(=O)=O)cc2)n1)c1ccc(Br)cc1` has an IC50 of 35.4 µM (fluorescence; 48 h).
The IC50 of `Fc1ccc(NC(=S)N/N=C/c2cccc3cc4ccccc4nc23)cc1` is reported as greater than 50 µM (MTT; 48 h).
